This note sets out measurements from ChEMBL document CHEMBL4406851, “Design, synthesis and biological evaluation of cinnamic acid derivatives with synergetic neuroprotection and angiogenesis effect” (Eur J Med Chem, 2019).

The test system of test [1] is SH-SY5Y. The test is described as follows: Neuroprotective activity against H2O2-induced cell damage in human SH-SY5Y cells assessed as increase in cell viability preincubated for 24 hrs followed by H2O2 addition and measured after 4 hrs by MTT assay. Type of test: functional, cell-based. The method in brief:
(§1)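 Cells at 3.5×10^4 cells/mL in 96-well plates were grown 24 h (37 °C, 5% CO2). Test agent was added at five concentrations for 24 h, then H2O2 (4.8 mM stock) to model and drug wells. After PBS washes, MTT (5 mg/mL) was added for 4 h, formazan was dissolved in DMSO and OD was read at 550 nm. Proliferation rate = (drug − injury OD)/(control − injury OD). EC50 came from a formula using maximum concentration and summed, maximal and minimal rates.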

A short description of test [2]: Neuroprotective activity against H2O2-induced cell damage in human HBMEC2 cells assessed as increase in cell viability preincubated for 24 hrs followed by H2O2 addition and measured after 4 hrs by MTT assay. Type of test: functional, cell-based. Particulars: HBMEC-2. The method in brief: as §1
Background: Tetrazolium dyes change colour on reduction, which living cells bring about.

Usually EC50 stands for the concentration needed to bring the measured effect to its halfway point.

On to `COc1cc(CNC(=O)/C=C/c2ccc(OC)c(OCc3nc(C)c(C)nc3C)c2)ccc1O`, for which the EC50 worked out at 9.25 µM in test [1] and 9.3 µM in test [2].

In the case of `COc1cc(/C=C/C(=O)NCc2ccc(OCc3nc(C)c(C)nc3C)c(OC)c2)ccc1O`, the results for the EC50 in test [1] and in test [2] were 13.4 µM and 5.81 µM, respectively.

Turning to `COc1cc(CNC(=O)/C=C/c2ccc(O)cc2)ccc1OCc1nc(C)c(C)nc1C`, the results for the EC50 in test [1] and in test [2] were 3.74 µM and 6.23 µM, respectively.

`COc1cc(/C=C/C(=O)NCc2ccc(OCc3nc(C)c(C)nc3C)c(OC)c2)ccc1OCc1nc(C)c(C)nc1C`: the half-maximal effective concentration (EC50) in test [1] worked out at 11.1 µM; in test [2], 14.5 µM.

In the case of `COc1cc(CNC(=O)/C=C/c2ccccc2)ccc1O`, the EC50 is 3.66 µM in test [1] and 9.8 µM in test [2].

For `COc1ccccc1/C=C/C(=O)NCc1ccc(OCc2nc(C)c(C)nc2C)c(OC)c1`, the EC50 in test [1] came to 7.15 µM; in test [2], 12 µM.

Turning to `COc1cc(CNC(=O)/C=C/c2ccc(OC)c(OC)c2)ccc1O`, the results for the EC50 in test [1] and in test [2] were 11 µM and 8.85 µM, respectively.

With `COc1ccc(OC)c(/C=C/C(=O)NCc2ccc(OCc3nc(C)c(C)nc3C)c(OC)c2)c1`, the EC50 in test [1] stood at 11 µM; in test [2] it was 11.8 µM.

`COc1cc(CNC(=O)/C=C/c2ccc(OC)c(OCc3nc(C)c(C)nc3C)c2)ccc1OCc1nc(C)c(C)nc1C`: the values for the EC50 in test [1] and in test [2] were 11.6 µM and 14.6 µM, respectively.

For `COc1cc(CNC(=O)/C=C/c2ccccc2)ccc1OCc1nc(C)c(C)nc1C`, the EC50 in test [1] is 7.31 µM; in test [2] it was 4.99 µM.

On to `COc1cc(CNC(=O)/C=C/c2ccccc2OCc2nc(C)c(C)nc2C)ccc1OCc1nc(C)c(C)nc1C`, for which the EC50 in test [1] is 6.28 µM; in test [2], 15.1 µM.

With `COc1cc(OC)c(OC)cc1/C=C/C(=O)NCc1ccc(OCc2nc(C)c(C)nc2C)c(OC)c1`, the results for the EC50 in test [1] and in test [2] were 3.62 µM and 12.5 µM, respectively.

For the compound `COc1cc(CNC(=O)/C=C/c2ccc(OCc3nc(C)c(C)nc3C)cc2)ccc1O`, the values for the EC50 in test [1] and in test [2] were 5.37 µM and 12.5 µM, respectively.

`CC1=NN(c2ccccc2)C(=O)C1` [EDARAVONE]: the EC50 in test [1] is 3.75 µM; in test [2], 4.61 µM.

With `COc1cc(CNC(=O)/C=C/c2cccc(OCc3nc(C)c(C)nc3C)c2)ccc1O`, the EC50 was 8.09 µM in test [1] and 10.6 µM in test [2].

As for `COc1ccc(/C=C/C(=O)NCc2ccc(OCc3nc(C)c(C)nc3C)c(OC)c2)cc1OC`, the EC50 is 4.47 µM in test [1] and 15.8 µM in test [2].

For the compound `COc1cc(CNC(=O)/C=C/c2ccc(OC)c(OC)c2OC)ccc1OCc1nc(C)c(C)nc1C`, the values for the EC50 in test [1] and in test [2] were 3.84 µM and 18.1 µM, respectively.

In the case of `COc1cc(CNC(=O)/C=C/c2ccc(OCc3nc(C)c(C)nc3C)c(OC)c2)ccc1O`, the results for the EC50 in test [1] and in test [2] were 10.2 µM and 11.6 µM, respectively.

Regarding `COc1cc(CNC(=O)/C=C/c2cccc(OC)c2OC)ccc1OCc1nc(C)c(C)nc1C`, the EC50 in test [1] stood at 7.15 µM; in test [2], 6.31 µM.

In the case of `Cc1nc(C)c(C)nc1C` [LIGUSTRAZINE], the results for the half-maximal effective concentration (EC50) in test [1] and in test [2] were 17.6 µM and 15.2 µM, respectively.

With `COc1cc(CNC(=O)/C=C/c2ccccc2O)ccc1OCc1nc(C)c(C)nc1C`, the half-maximal effective concentration (EC50) in test [1] was determined as 5.3 µM; in test [2], 6.07 µM.

For `COc1ccc(OC)c(/C=C/C(=O)NCc2ccc(O)c(OC)c2)c1`, the values for the EC50 in test [1] and in test [2] were 9.5 µM and 10.5 µM, respectively.

On to `COc1cc(CNC(=O)/C=C/c2cccc(OC)c2OC)ccc1O`, for which the results for the EC50 in test [1] and in test [2] were 5.49 µM and 13.1 µM, respectively.

`COc1cc(CNC(=O)/C=C/c2cccc(O)c2)ccc1O`: the EC50 worked out at 8.62 µM in test [1] and 5.75 µM in test [2].

Regarding `COc1cc(CNC(=O)/C=C/c2ccc(OCc3nc(C)c(C)nc3C)cc2)ccc1OCc1nc(C)c(C)nc1C`, the figures for the EC50 in test [1] and in test [2] were 7.77 µM and 21.4 µM, respectively.

With `COc1ccc(/C=C/C(=O)NCc2ccc(O)c(OC)c2)cc1O`, the EC50 in test [1] was found to be 7.85 µM; in test [2], 11.8 µM.

On to `COc1cc(/C=C/C(=O)NCc2ccc(OCc3nc(C)c(C)nc3C)c(OC)c2)cc(OC)c1`, for which the EC50 in test [1] turned out to be 8.66 µM; in test [2], 12.9 µM.

Turning to `COc1cc(CNC(=O)/C=C/c2cc(OC)c(OC)c(OC)c2)ccc1OCc1nc(C)c(C)nc1C`, the EC50 in test [1] was 11.5 µM; in test [2], 3.55 µM.

In the case of `COc1cc(CNC(=O)/C=C/c2ccc(O)cc2)ccc1O`, the EC50 in test [1] came to 6 µM; in test [2], 8.04 µM.

Regarding `COc1cc(/C=C/C(=O)NCc2ccc(O)c(OC)c2)cc(OC)c1`, the EC50 is 4.86 µM in test [1] and 7.81 µM in test [2].

Turning to `COc1cc(CNC(=O)/C=C/c2ccccc2O)ccc1O`, the EC50 in test [1] is 9.76 µM; in test [2], 7.46 µM.

For `COc1cc(CNC(=O)/C=C/c2cc(OC)c(OC)c(OC)c2)ccc1O`, the EC50 in test [1] stood at 5.91 µM; in test [2], 2.59 µM.

As for `COc1cc(CNC(=O)/C=C/c2ccccc2OCc2nc(C)c(C)nc2C)ccc1O`, the figures for the EC50 in test [1] and in test [2] were 12 µM and 6.65 µM, respectively.

Regarding `COc1cccc(/C=C/C(=O)NCc2ccc(O)c(OC)c2)c1`, the figures for the EC50 in test [1] and in test [2] were 5.24 µM and 7.11 µM, respectively.

Take `COc1ccc(/C=C/C(=O)NCc2ccc(OCc3nc(C)c(C)nc3C)c(OC)c2)cc1O`: the EC50 in test [1] came out at 8.56 µM; in test [2], 13.5 µM.

Consider `COc1cccc(/C=C/C(=O)NCc2ccc(OCc3nc(C)c(C)nc3C)c(OC)c2)c1`, for which the concentration for a half-maximal effect (EC50) in test [1] is 4.32 µM; in test [2], 9.87 µM.

Turning to `COc1cc(CNC(=O)/C=C/c2cccc(OCc3nc(C)c(C)nc3C)c2)ccc1OCc1nc(C)c(C)nc1C`, the EC50 in test [1] stood at 8.7 µM; in test [2] it was 12.8 µM.

Take `COc1cc(CNC(=O)/C=C/c2cccc(O)c2)ccc1OCc1nc(C)c(C)nc1C`: the EC50 in test [1] was determined as 3.68 µM; in test [2], 6.17 µM.

Regarding `COc1ccc(/C=C/C(=O)NCc2ccc(O)c(OC)c2)cc1`, the figures for the concentration for a half-maximal effect (EC50) in test [1] and in test [2] were 11.4 µM and 10.4 µM, respectively.

Turning to `COc1cc(CNC(=O)/C=C/c2ccc(OC)c(OC)c2OC)ccc1O`, the EC50 in test [1] worked out at 7.45 µM; in test [2] it was 4.82 µM.

On to `COc1ccc(/C=C/C(=O)NCc2ccc(OCc3nc(C)c(C)nc3C)c(OC)c2)cc1`, for which the concentration for a half-maximal effect (EC50) in test [1] came out at 5.05 µM; in test [2], 6.56 µM.

For the compound `COc1cc(/C=C/C(=O)NCc2ccc(O)c(OC)c2)ccc1O`, the EC50 in test [1] turned out to be 9.3 µM; in test [2], 6.34 µM.

Take `COc1cc(CNC(=O)/C=C/c2ccccc2OC)ccc1O`: the EC50 worked out at 5.98 µM in test [1] and 6.48 µM in test [2].

Regarding `COc1cc(CNC(=O)CCCC/C=C/C(C)C)ccc1O` [CAPSAICIN], the figures for the EC50 in test [1] and in test [2] were 14 µM and 16.4 µM, respectively.
